The source of these data is ChEMBL document CHEMBL1136789, “Synthesis and biological evaluation of new 2-(4,5-dihydro-1H-imidazol-2-yl)-3,4-dihydro-2H-1,4-benzoxazine derivatives” (J Med Chem, 2003).

Assay [1] in a line: In vitro alpha-2 adrenergic receptor binding affinity was determined on calf frontal cortex membrane preparation. It counts as tissue-based, Bos taurus.
Assay [2] relates to Rattus norvegicus. As to the kind of experiment: Effect at 25 mg/kg, ip, on mean arterial blood pressure in anesthetized spontaneously hypertensive rats; lethal at 12.5 mg; toxic at 5 mg; inactive at 0.5 mg. It counts as functional, organism-based. Set-up: dose 25 mg/kg.
Assay [3] can be described thus: In vitro alpha-1 adrenergic receptor binding affinity was determined on calf frontal cortex membrane preparation. It counts as tissue-based, Bos taurus. In outline: (§1)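 Calf frontal cortex membranes (0.5 mg protein/mL) incubated 40 min at 25 °C with 0.5 nM [3H]prazosin in 50 mM phosphate buffer with 10 mM MgCl2. Competitors at 10^-9 to 10^-4 M. Nonspecific binding set with 10 µM phentolamine. Stopped by rapid vacuum filtration through glass fibre filters, then washed three times with ice-cold buffer. Ki reported.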

The test system of assay [4] is Rattus norvegicus. As to the kind of experiment: Effect at (25 mg/kg, ip) on heart rate in anesthetized spontaneously hypertensive rats. It counts as functional. In outline: (§2)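 Adult male SHR anaesthetised with sodium pentobarbital 50 mg/kg ip, left carotid catheter filled with heparinised saline. BP and HR (HR from pulse pressure) stabilised ≥40 min before a single ip dose, n=6/group. Vehicle 0.5% carboxymethylcellulose in water, 2.5 mL/kg. Recorded over 90 min. Output is the maximal change in MAP (mmHg) and HR (bpm) from pre-dose baseline, also as %. Repeated-measures ANOVA with Dunnett's tests.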

The target in assay [5] is T1, Alpha-1A adrenergic receptor (Bos taurus, UniProt P18130).
T1 sequence (P18130 whole entry): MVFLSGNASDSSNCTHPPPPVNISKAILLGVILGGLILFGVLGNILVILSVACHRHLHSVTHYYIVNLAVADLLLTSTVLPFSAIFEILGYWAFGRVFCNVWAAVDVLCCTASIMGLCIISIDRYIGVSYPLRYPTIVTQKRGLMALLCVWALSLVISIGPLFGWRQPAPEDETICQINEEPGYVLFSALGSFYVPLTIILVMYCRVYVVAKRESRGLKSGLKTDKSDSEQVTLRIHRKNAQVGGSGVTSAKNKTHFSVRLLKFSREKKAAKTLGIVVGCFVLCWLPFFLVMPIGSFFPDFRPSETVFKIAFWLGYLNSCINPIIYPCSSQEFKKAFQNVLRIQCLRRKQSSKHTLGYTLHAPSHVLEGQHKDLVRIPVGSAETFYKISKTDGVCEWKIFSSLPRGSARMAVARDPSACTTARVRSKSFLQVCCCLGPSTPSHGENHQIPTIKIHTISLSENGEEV
Put plainly: In Vitro Alpha-1 adrenergic receptor binding affinity on calf frontal cortex membrane preparation. The format is tissue-based. The method, boiled down:
as §1

In assay [6] the test system is Rattus norvegicus. As to the kind of experiment: Effect after 25 mg/kg, po, on mean arterial blood pressure in conscious spontaneously hypertensive rats. It counts as functional. The method, boiled down:
(§3)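 Studied conscious 24 h after surgery. Dosed by oral gavage after ≥40 min stabilisation, n=6/group. Vehicle 0.5% carboxymethylcellulose, 5 mL/kg. MAP and HR recorded over 24 h. Output is the maximal change from baseline (mmHg, bpm, %). Repeated-measures ANOVA with Dunnett's tests.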

Assay [7] relates to Rattus norvegicus. Put plainly: Effect after 25 mg/kg, po, on heart rate in conscious spontaneously hypertensive rats. The format is functional. The method, boiled down: as §3
For assay [8], the system named is Rattus norvegicus. Put plainly: Effect (25 mg/kg ip) on heart rate in anesthetized spontaneously hypertensive rats. It counts as functional. In outline: as §2
The test system of assay [9] is Rattus norvegicus. Put plainly: Effect (25 mg/kg ip) on mean arterial blood pressure in anesthetized spontaneously hypertensive rats. The format is functional. In outline: as §2
Assay [10] concerns the target imidazoline I2 binding site (Oryctolagus cuniculus). Put plainly: In vitro binding affinity determined against imidazoline receptor I-2 using rabbit kidney preparation.
The test system of assay [11] is Rattus norvegicus. Put plainly: Effect after 10 mg/kg, po, on heart rate in conscious spontaneously hypertensive rats. The format is functional. The method, boiled down:
as §3

The test system of assay [12] is Rattus norvegicus. Put plainly: Effect after 30 mg/kg, po, on heart rate in conscious spontaneously hypertensive rats. The format is functional. The method, boiled down:
as §3

Assay [13] deals with Rattus norvegicus. As to the kind of experiment: Effect after 100 mg/kg, po, on heart rate in conscious spontaneously hypertensive rats. The format is functional. The method, boiled down:
as §3

The subject of assay [14] is Rattus norvegicus. As to the kind of experiment: Effect after 30 mg/kg, po, on mean arterial blood pressure in conscious spontaneously hypertensive rats. It counts as functional. In outline: as §3
Assay [15] deals with Rattus norvegicus. As to the kind of experiment: Effect after 100 mg/kg, po, on mean arterial blood pressure in conscious spontaneously hypertensive rats. The format is functional. In outline:
as §3

Assay [16] concerns Rattus norvegicus. Put plainly: Effect after 10 mg/kg, po, on mean arterial blood pressure in conscious spontaneously hypertensive rats. The format is functional. The method, boiled down:
as §3

Each structure is given as a SMILES string. Active and inactive are the calls of the source. The calls are words filed in the database; no cut-off is given here.

One may read the Ki as a dissociation constant, usually derived from enzyme kinetics or from competition with a known ligand. The low end stands for a stronger hold on the target, the high end for a looser hold on the target. Compound `Cc1cc(C)c2c(c1)N(C)CC(C1=NCCN1)O2` (configuration not stated) displayed an inhibition constant Ki in assay [1] of 12.4 nM. Also, in the assay with Rattus norvegicus [2], the “Max delta MAP” value is “inactive” and the Variation result is “inactive”. Besides, the Ki in assay [3] was above 1000 nM.

As for `CN1CC(C2=NCCN2)Oc2ccccc21` (configuration not stated), the results for the Ki in [1] and in assay [5] were 74 nM and 1100 nM, respectively. Also, the figures for the “Max delta HR” value with Rattus norvegicus [4] and in the assay with Rattus norvegicus [7] were -148 beats min-1 and -97 beats min-1, respectively. Further, the “Max delta MAP” value is -65 mmHg in the assay on Rattus norvegicus [6] and -36 mmHg with Rattus norvegicus [9]. In addition, the Variation in the assay on Rattus norvegicus [6] is -36%; with Rattus norvegicus [7], -26%; with Rattus norvegicus [8] it was -44%; in the assay with Rattus norvegicus [9], -21%.

In the case of `c1ccc(CN2CC(C3=NCCN3)Oc3ccccc32)cc1` (configuration not stated), the Ki was 1300 nM in assay [1], 1600 nM in assay [10] and 3500 nM in [3]. Besides, the “Max delta HR” value in the assay with Rattus norvegicus [4] is given as -21 beats min-1. Further, the Variation is on record as -7% in the assay on Rattus norvegicus [8] and -2% in the assay on Rattus norvegicus [9]. The “Max delta MAP” value in the assay on Rattus norvegicus [9] was -4 mmHg.

For the compound `CCCN1CC(C2=NCCN2)Oc2ccccc21` (configuration not stated), the Ki in assay [1] was 132 nM; in assay [10] it was 160 nM; in assay [3], above 10000 nM. Also, the “Max delta HR” value with Rattus norvegicus [4] is on record as -90 beats min-1. The Variation in the assay with Rattus norvegicus [8] was -27%; with Rattus norvegicus [9], -14%. Besides, the “Max delta MAP” value in the assay on Rattus norvegicus [9] was -26 mmHg.

For `Cc1ccc2c(c1)N(C)CC(C1=NCCN1)O2` (configuration not stated), the Ki in assay [1] was 70 nM; in [10], 1.99 nM; in [3], above 1000 nM. Also, the “Max delta HR” value with Rattus norvegicus [11] is -11 beats min-1; with Rattus norvegicus [4], -127 beats min-1; in the assay on Rattus norvegicus [12], -32 beats min-1; in the assay with Rattus norvegicus [13] it was -77 beats min-1. Further, the Variation with Rattus norvegicus [11] was -3%; in the assay on Rattus norvegicus [8], -37%; with Rattus norvegicus [12], -10%; in the assay on Rattus norvegicus [13], -23%; in the assay on Rattus norvegicus [14] it was -23%; with Rattus norvegicus [15], -28%. Also, the Variation is listed as -175% in the assay on Rattus norvegicus [9] and -10% in the assay on Rattus norvegicus [16]. The “Max delta MAP” value is given as -43 mmHg in the assay on Rattus norvegicus [14], -53 mmHg in the assay with Rattus norvegicus [15], -32 mmHg in the assay on Rattus norvegicus [9] and -18 mmHg in the assay with Rattus norvegicus [16].
